In publication PMC3806897 (ACS chemical biology, 2013):

Key:
ABHD6 [1] = target: T1, ABHD6 (Mus musculus, UniProt Q8R2Y0); assay: In vitro competitive ABPP with FP-Rh in mouse brain proteome; type: biochemical; conditions: for relative ABHD6 inhibitory potency: JW842 vs JW843, JW651 vs JW814, MJN110 vs all carbamates
T1 sequence (Q8R2Y0 1-336): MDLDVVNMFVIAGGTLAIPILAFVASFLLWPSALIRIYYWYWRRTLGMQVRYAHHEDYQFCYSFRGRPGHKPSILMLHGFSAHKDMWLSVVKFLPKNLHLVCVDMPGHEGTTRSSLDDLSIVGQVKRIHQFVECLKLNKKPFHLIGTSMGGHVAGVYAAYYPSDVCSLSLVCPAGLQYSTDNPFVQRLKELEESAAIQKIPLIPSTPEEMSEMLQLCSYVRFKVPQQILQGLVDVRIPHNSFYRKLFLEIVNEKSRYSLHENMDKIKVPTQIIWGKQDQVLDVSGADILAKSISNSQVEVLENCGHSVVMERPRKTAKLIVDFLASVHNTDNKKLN
Outline: (§1)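 Mouse brain membrane proteome (1.0 mg/mL) was preincubated with DMSO or test compound (1–100,000 nM) for 30 min at 37 °C. FP-Rh (50 μM stock in DMSO) was added for another 30 min at room temperature, and reactions were quenched with SDS loading buffer. After SDS-PAGE, MAGL, ABHD6 and FAAH activities were quantified from in-gel fluorescent band intensities, from which IC50 values were calculated.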

[2] = tested on: other brain serine hydrolases; assay: In vitro competitive ABPP with FP-Rh, off-target profile; type: biochemical, mouse
Outline: as §1

MAGL [3] = assay: In vivo competitive ABPP of brain proteomes from treated mice; set-up: species or system mouse
Outline: (§2)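 C57Bl/6J mice received test compound by oral gavage in PEG300 (1.0–40 mg•kg-1). At 4 h they were anesthetized with isoflurane, killed by cervical dislocation, and tissues were flash-frozen. Brain membrane proteomes were labeled with FP-Rh for 30 min at room temperature, quenched in reducing SDS loading buffer, separated on 10% SDS-PAGE and scanned for in-gel fluorescence.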

ABHD6 [4] = target: T1, ABHD6; assay: as above; conditions: 40 mg•kg^-1 p.o., 4 h
Outline: as §2

[5] = tested on: brain lipid levels (2-AG, AA, AEA); assay: Brain lipid levels in treated mice; type: in vivo, mouse; conditions: JW651-treated mice, p.o., 4 h
Outline: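 C57Bl/6J mice were dosed by oral gavage in PEG300 (1.0–40 mg•kg-1). After 4 h they were anesthetized with isoflurane and killed by cervical dislocation. Brains were harvested and flash-frozen in liquid N2. Lipids were measured by LC/MS against commercial standards.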

MAGL [6] = target: T2, MAGL (Mus musculus, UniProt O35678); assay: In vitro competitive ABPP with FP-Rh in mouse brain proteome; type: biochemical; conditions: JW842 vs JW843, JW651 vs JW814; MJN110 vs all carbamates
T2 sequence (O35678 1-303): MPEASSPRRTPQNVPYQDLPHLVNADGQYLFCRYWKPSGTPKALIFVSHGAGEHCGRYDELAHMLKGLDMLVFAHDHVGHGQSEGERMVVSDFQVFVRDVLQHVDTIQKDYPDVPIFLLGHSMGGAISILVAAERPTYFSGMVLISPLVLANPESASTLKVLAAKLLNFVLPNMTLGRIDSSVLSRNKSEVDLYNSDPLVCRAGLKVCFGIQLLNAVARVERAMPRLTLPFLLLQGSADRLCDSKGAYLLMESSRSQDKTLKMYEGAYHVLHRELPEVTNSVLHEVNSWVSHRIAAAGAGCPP
Outline: as §1

FAAH [7] = target: T3, FAAH (Mus musculus, UniProt O08914); assay: as above; type: biochemical; conditions: 30 min, 37 °C
T3 sequence (O08914 1-579): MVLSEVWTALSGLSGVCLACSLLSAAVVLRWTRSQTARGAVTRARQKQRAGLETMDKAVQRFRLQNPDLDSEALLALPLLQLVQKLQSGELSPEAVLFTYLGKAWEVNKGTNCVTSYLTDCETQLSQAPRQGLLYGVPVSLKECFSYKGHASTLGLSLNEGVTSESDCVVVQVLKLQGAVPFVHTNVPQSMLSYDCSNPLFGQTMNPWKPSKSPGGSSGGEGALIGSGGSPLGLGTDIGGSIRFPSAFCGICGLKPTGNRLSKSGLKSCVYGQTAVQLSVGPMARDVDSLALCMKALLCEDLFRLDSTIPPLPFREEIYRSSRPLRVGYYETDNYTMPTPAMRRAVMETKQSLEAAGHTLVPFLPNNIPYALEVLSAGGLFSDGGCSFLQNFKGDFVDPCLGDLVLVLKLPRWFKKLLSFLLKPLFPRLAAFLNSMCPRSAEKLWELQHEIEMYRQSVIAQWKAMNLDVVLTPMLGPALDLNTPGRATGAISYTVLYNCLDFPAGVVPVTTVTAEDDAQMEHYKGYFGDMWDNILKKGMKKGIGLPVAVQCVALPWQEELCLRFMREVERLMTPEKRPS
Outline: as §1

FAAH [8] = target: T3, FAAH; assay: In vivo competitive ABPP of brain proteomes from treated mice; conditions: oral, 4 h
Outline: as §2

FAAH [9] = target: T3, FAAH; assay: In vitro CC-ABPP of mouse brain proteomes; type: biochemical
Outline: (§3)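 Brain membrane proteome from naïve mice (1.0 mg/mL) was treated with varying concentrations of alkyne carbamate probe for 30 min at 37 °C. A premixed click mixture was added immediately: CuSO4 (50 mM stock), TBTA (1.7 mM stock), freshly prepared TCEP (50 mM stock) and Rh-N3 (1.25 mM stock). Reactions ran 1 h at room temperature, were diluted with SDS loading buffer, and were read by SDS-PAGE in-gel fluorescence.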

carboxylesterases (CESs) = assay: In vivo CC-ABPP of liver proteomes; set-up: species or system mouse; conditions: oral, 1-40 mg•kg^–1, 4 h
Outline: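 Mice received oral alkyne carbamate probe in PEG300 (1–40 mg•kg-1) for 4 h before livers were harvested and flash-frozen. Liver membrane proteome, with the soluble fraction removed, was diluted to 1.0 mg/mL. It was clicked to Rh-N3 with premixed CuSO4, TBTA and fresh TCEP for 1 h at room temperature, then diluted in SDS loading buffer and resolved by SDS-PAGE for in-gel fluorescence.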

MAGL [10] = assay: In vitro click chemistry; type: biochemical, mouse; conditions: CC-ABPP with Rh-N3, 30 min, 37 °C
Outline: as §3

mouse brain proteome [11] = assay: In vitro CC-ABPP, background proteome reactivity; type: biochemical
Outline: as §3

mouse brain proteome [12] = assay: In vivo CC-ABPP of brain proteomes, off-target labeling; conditions: entire tested dose range 1-40 mg•kg^–1 p.o.
MAGL [13] = target: T2, MAGL; assay: In vivo competitive ABPP of liver proteomes; conditions: oral, 1-40 mg•kg^–1, 4 h
Outline: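 Mice were gavaged orally with test compound in PEG300 (1.0–40 mg•kg-1). After 4 h, animals were killed under isoflurane and livers flash-frozen. Liver membrane proteomes were labeled with FP-Rh for 30 min at room temperature, quenched with reducing SDS loading buffer, resolved on 10% SDS-PAGE and read by in-gel fluorescence scanning.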

brain serine hydrolases = assay: In vivo competitive ABPP of brain proteomes, off-target profile; set-up: species or system mouse; conditions: oral, 1-40 mg•kg^–1, 4 h
Outline: as §2

O=C(OC(C(F)(F)F)C(F)(F)F)N1CCN(C(c2ccc(Cl)cc2)c2ccc(Cl)cc2)CC1 [JW651]
blockade of ABHD6 (ABHD6 [1]; at 10 μM): partial blockade | cross-reactivity with other brain serine hydrolases off-targets ([2]; up to 10 μM): did not exhibit cross-reactivity | detectable off-targets ([2]; up to 100 μM JW651, membrane fraction of mouse brain proteome): ABHD6 being the only detectable off-target | lowest dose giving near complete / complete inhibition of MAGL in brain (MAGL [3]; C57Bl/6J mice, oral gavage 1.0 to 40 mg•kg^-1, 4 h): 5 mg/kg | inhibition of ABHD6 in brain (ABHD6 [4]): partial inhibition | brain levels of N-arachidonoylethanolamide (AEA) [5]: unaffected | brain levels of arachidonic acid (AA) [5]: concomitant reductions | elevation of brain levels of 2-AG [5]: 10 fold

O=C(Oc1ccc([N+](=O)[O-])cc1)N1CCN(C(c2ccc(Cl)cc2)c2ccc(Cl)cc2)CC1 [JW842]
relative MAGL inhibitory potency (MAGL [6]): much greater potency | relative ABHD6 inhibitory potency (ABHD6 [1]): much greater potency

C#Cc1ccc(C(c2ccc(Cl)cc2)N2CCN(C(=O)Oc3ccc([N+](=O)[O-])cc3)CC2)cc1 (stereo not shown) [JW842yne]
change in inhibitory activity against FAAH on exchange of chloro for alkyne (FAAH [7]): slight increase | relative activity on MAGL in the brain in vivo (MAGL [3]; oral, 1-40 mg•kg^–1, 4 h, vs JW651yne and MJN110yne): less active | dose producing strong inhibition of FAAH in brain (FAAH [8]): ≥ 10 mg•kg^–1 | cross-reactivity with FAAH (FAAH [9]): some cross-reactivity | CES labeling in liver (carboxylesterases (CESs)): strongest CES labeling profile

O=C(ON1C(=O)CCC1=O)N1CCN(C(c2ccc(Cl)cc2)c2ccc(Cl)cc2)CC1 [MJN110]
relative MAGL inhibitory potency (MAGL [6]): highest | relative ABHD6 inhibitory potency (ABHD6 [1]): highest | other off-targets observed ([2]; below 100 μM): LYPLA1/2 being the only other off-targets

C#Cc1ccc(C(c2ccc(Cl)cc2)N2CCN(C(=O)ON3C(=O)CCC3=O)CC2)cc1 (stereo not shown) [MJN110yne]
lowest dose substantially inhibiting MAGL in the brain (MAGL [3]; oral, 1-40 mg•kg^–1, 4 h): 5.0 mg•kg^–1 | lowest probe concentration detecting MAGL reactivity (MAGL [10]): 10 nM | probe concentration at which background proteome reactivity became apparent (mouse brain proteome [11]; CC-ABPP with Rh-N3, more dramatic at 100 μM): 10 µM | degree of background proteome reactivity (mouse brain proteome [11]; CC-ABPP, concentrations up to 100 μM): highest degree of background proteome reactivity | broader background proteome labeling in vivo (mouse brain proteome [12]): did not reveal broader background proteome labeling | inactivation of MAGL in liver (MAGL [13]): potent inactivation | only detectable off-target activity in brain in vivo (brain serine hydrolases): ABHD6
